Most compounds without a hit are left out; they make up all but 29% or so of the library.
Ecoli WT expand: growth inhibitors of wild-type E. coli, primary screen, strain BW25113, expanded library, OD600 | OD600 absorbance | 98,000 compounds, 0.15% hits | AID 710, 2007 | growth inhibition, % at 100 µM;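 active = growth inhibition above about 50% at one test dose, limit read from the data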;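 also: growth measured after 20 h incubation at 37 °C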
CYP2C9 act: human CYP2C9 activators, primary screen, biochemical, luminescence | AID 1024, 2008 | activation factor at 5 µM | Cytochrome P450 2C9 (Homo sapiens), P11712 | recombinant CYP2C9, luciferin-H conversion; stronger effect = higher value; factor 1 = untreated enzyme, 0 = blocked | 96,000 compounds, 1.4% hits;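 active = activation factor of 2 or more for CYP2C9 at a 5 µM dose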
Target sequence (P11712 whole entry, looked up): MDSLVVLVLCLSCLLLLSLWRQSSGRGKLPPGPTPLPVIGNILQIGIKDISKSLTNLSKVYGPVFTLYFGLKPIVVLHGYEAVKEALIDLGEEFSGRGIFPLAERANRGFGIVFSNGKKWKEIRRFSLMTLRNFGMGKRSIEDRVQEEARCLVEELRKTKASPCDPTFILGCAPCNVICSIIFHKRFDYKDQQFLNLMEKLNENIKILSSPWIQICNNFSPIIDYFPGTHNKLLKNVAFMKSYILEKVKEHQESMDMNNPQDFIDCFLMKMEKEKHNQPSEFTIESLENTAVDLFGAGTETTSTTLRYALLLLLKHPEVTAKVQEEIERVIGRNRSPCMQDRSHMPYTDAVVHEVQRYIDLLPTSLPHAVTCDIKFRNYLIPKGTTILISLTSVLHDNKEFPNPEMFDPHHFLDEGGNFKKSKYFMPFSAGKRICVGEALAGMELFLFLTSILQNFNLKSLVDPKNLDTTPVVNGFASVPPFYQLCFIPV
CYP2C9 inhib: blockers of cytochrome P450 2C9 activity – biochemical, luminescence, ADME assay, primary screen | P11712 | CYP2C9 Supersomes, luciferin-H conversion | inhibition, % at 5 µM | 96,000 compounds, 20% hits | AID 777, 2007;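 active = blocking of liver enzyme CYP2C9 beyond about 50% at 5 µM, limit read from the data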
CYP2C19 act: human CYP2C19 activators, primary screen, biochemical, luminescence | 96,000 tested, under 10 active | recombinant CYP2C19, luciferin-H EGE luminescence; stronger effect = higher value; 0 = fully inhibited enzyme, 1 = untreated enzyme | activation factor at 5 µM;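 active = activation factor of at least 2 at 5 µM in the primary screen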
Ecoli tolC: growth inhibitors of E. coli tolC mutant, primary screen, strain BW25113 ΔtolC::kan, 384-well; OD615; growth inhibition, % at 10 µM (by protocol); 65,000 compounds, 2.2% hits;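 active = growth inhibition at or above a cutoff equal to the mean over every tested compound plus 3 SD, cut at about 60% in these data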;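 also: growth measured after 20 h incubation at 37 °C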
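Test system – E. coli BW25113 ΔtolC::kan, tolC deletion mutant strain · Detection – OD at 615 nm · Buffer or medium – LB with kanamycin 50 µg/mL · Times – 20 h compound exposure of bacteria at 37 °C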
CYP2C19 inh: blockers of cytochrome P450 2C19 activity – biochemical, luminescence, ADME assay, primary screen; P33261; CYP2C19 Supersomes, luciferin-H EGE luminescence, 30 min; inhibition, % at 5 µM; 96,000 compounds, 21% hits; AID 778, 2007;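 active = CYP2C19 inhibition above a set limit at 5 µM in the primary screen, cut at about 50% in these data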
A number is an active result; – = inactive; · = no result shown.

SMILES | Ecoli WT expand | CYP2C9 act | CYP2C9 inhib | CYP2C19 act | Ecoli tolC | CYP2C19 inh
CCOC(=O)C1=C(C)NC(=O)CC1c1cc2c(cc1Br)OCO2 (stereo not given) | – | – | 90 | – | – | 99
CN(C)c1ccc(NC(=O)c2ccc(COc3cccc(Cl)c3)o2)cc1 | – | – | 71 | – | – | –
O=C(Nc1ccc(Cl)cc1)C(c1ccccc1)N(CCO)CCO (stereo not given) | – | – | 66 | – | – | 63
Cc1cc(NC(=O)c2cccc(S(=O)(=O)N3CCOCC3)c2)c2ccccc2n1 | – | – | – | – | – | –
CCOC(=O)CSc1nc2ccccc2c(=O)n1CC1CCCO1 (stereo not given) | – | – | – | – | – | –
CC(=O)Nc1c2c(nn1-c1cccc(Cl)c1)CS(=O)C2 (stereo not given) | – | – | – | – | – | –
Cc1cc2oc(=O)cc(COC(=O)c3cccc(N(C)C)c3)c2cc1C | · | · | · | · | – | ·
N#CC1(P(=O)(c2ccccc2)c2ccccc2)CC1 | – | – | – | – | – | –
CN1/C(=C\C(=O)COc2ccc3c(c2)OCO3)C(C)(C)c2ccccc21 | – | – | 87 | – | 89 | –
C/C(=N\NC(=O)C1CC1c1ccccc1)c1cccs1 (stereo not given) | – | – | 51 | – | · | 88
COc1cccc(NC(=O)CN2CCN(S(=O)(=O)c3ccc(C(C)C)cc3)CC2)c1 | – | – | – | – | – | 87
Cc1ccc(N(C=NC#N)CC(=O)N2CCN(c3ccccc3)CC2)cc1 | – | – | – | – | – | –
Cc1ccc2[nH]c(=O)c(CN(Cc3ccc4c(c3)OCO4)Cc3nnnn3Cc3ccco3)cc2c1 | – | – | 99 | – | – | 99
O=C(c1ccccc1)c1c[nH]c2cc3c(cc2c1=O)OCCO3 | · | · | · | · | – | ·
O=C(NC1CC1)C1=NOC(CNc2ncc(C(F)(F)F)cc2Cl)C1 (stereo not given) | – | 2.4 | – | – | · | 84.6
CC(C)C(=O)N1CCN(c2ccccc2NC(=O)Cc2ccc(Cl)cc2)CC1 | – | – | – | – | – | –
Cc1nc2sc(C(c3cccs3)N3CCN(c4ccccc4)CC3)c(O)n2n1 (stereo not given) | · | – | – | – | – | –
O=C(CN(C1CCCCC1)C1CCCCC1)N1CCc2ccccc2C1 | – | – | 65 | – | · | 76
O=S(=O)(c1ccc(F)cc1)n1ccc(-c2cccc(OCc3ccc(Cl)cc3Cl)c2)n1 | – | – | – | – | · | –
CCOC(=O)c1cnc(-c2ccccc2)nc1Oc1ccc(Cl)cc1 | – | – | – | – | · | –
COc1ccc(NC(=O)NC(C(F)(F)F)C(F)(F)F)cc1 | – | – | – | – | – | –
CCOc1ccc(C(C)NC(=O)CCC(=O)O)cc1 (stereo not given) | – | – | – | – | – | –
COc1ccc(C(OC(=O)c2c(C)noc2C)C(=O)NC2CCCC2)cc1 (stereo not given) | – | – | 79.7 | – | – | 50.4
Clc1ccc(Nc2ncn[nH]2)cc1 | – | – | – | – | · | –
Cc1c(NS(=O)(=O)N2CCCCC2)c(=O)n(-c2ccccc2)n1C | – | – | – | – | · | 74
SMILES | Ecoli WT expand | CYP2C9 act | CYP2C9 inhib | CYP2C19 act | Ecoli tolC | CYP2C19 inh
CC(C)NC(=O)c1ccccc1NC(=O)CCS(=O)(=O)Cc1ccccc1 | – | – | 76 | – | – | –
CCCn1c(SCC(N)=O)nc2c(c1=O)C1(CCCC1)Cc1ccccc1-2 | – | – | – | – | – | –
O=C(c1cc2c(ccc3ccccc32)oc1=O)N1CCCC1 | – | – | 72.6 | – | · | –
O=C(C1COc2ccccc2O1)N1CCn2c(nc3ccccc32)C1 (stereo not given) | – | – | – | – | – | 84.7
COc1ccc(CCN(Cc2nc3ccccc3c(=O)[nH]2)C(=O)c2ccco2)cc1 | – | – | 57.3 | – | – | –
CCn1c(NC(=O)Nc2ccccc2OC)nc2ccccc21 | – | – | – | – | – | –
Cc1c(C(=O)NCC2CCCO2)oc2ccc(S(=O)(=O)N3CCCC3)cc12 (stereo not given) | – | – | – | – | – | –
CCn1c(CNc2cccc(Cl)c2)nnc1SCC(=O)OC1CCCCC1 | – | – | 74 | – | 60 | 74
COc1ccc(OC)c2c1sc(=NC(=O)C(C)(C)C)n2C | – | – | – | – | – | –
C=CCc1ccc(OCCCOc2ccc(C)cc2OC)c(OC)c1 | – | – | – | – | · | 59.0
O=C(CSc1ncn(-c2ccccc2)n1)c1cccs1 | – | – | 71 | – | – | 94
CCn1c(CCNC(=O)c2cccs2)nnc1SCC(=O)c1ccc(OC)cc1 | · | · | · | · | – | ·
COc1ccc(Cl)cc1NC(=O)N1CCN(CCc2ccccc2)CC1 | – | 2.3 | – | – | – | 73.1
O=[N+]([O-])c1cc(C(F)(F)F)ccc1Sc1nccn1Cc1ccccc1 | – | – | – | – | · | –
Cc1cc(C)c2c(N)c(S(=O)c3ccc(C(C)(C)C)cc3)sc2n1 (stereo not given) | – | – | – | – | · | 61
CCOc1ccc(NC(=O)CS(=O)(=O)c2cn(C)c3ccccc23)cc1 | – | – | – | – | · | –
O=C1CN(C(=O)COC(=O)COc2ccc3c(c2)CCC3)c2ccccc2N1 | – | – | – | – | – | –
CC(C)(C)C(=O)Oc1cc(N)n(S(=O)(=O)c2ccccc2)n1 | – | – | – | – | – | –
COc1ccccc1C1CC(c2ccc(Cl)cc2)Nc2ncnn21 (stereo not given) | – | – | 70 | – | 60 | 98
CCC(C)(C)n1nnnc1C(c1cc2cc(C)cc(C)c2[nH]c1=O)N1CCN(Cc2ccc3c(c2)OCO3)CC1 (stereo not given) | – | – | 80 | – | · | –
Cc1ccc(CNC(=O)c2oc3ccc(S(=O)(=O)N4CCOCC4)cc3c2C)cc1 | – | – | – | – | · | –
CCNc1cc(N2CCN(S(=O)(=O)c3ccc4c(c3)CCCC4)CC2)ccc1[N+](=O)[O-] | – | – | – | – | · | 54
O=C(Nc1ccccc1)c1cccc(S(=O)(=O)NCc2ccco2)c1 | – | – | 50.9 | – | · | 51.3
Cc1cccc(NC(=O)c2ccc(S(=O)(=O)N3CCCCC3)cc2)n1 | · | · | · | · | – | ·
Cc1ccc(C(c2nnnn2CCc2ccccc2)N2CCSCC2)cc1 (stereo not given) | – | – | – | – | 64 | –
Cn1cnnc1-c1cccc(NS(=O)(=O)c2ccc(N3CCCC3=O)cc2)c1 | · | · | · | · | – | ·
